Assay results: ChEMBL document CHEMBL1641444, “Synthesis and evaluation of 6-[1-(2-[(18)F]fluoro-3-pyridyl)-5-methyl-1H-1,2,3-triazol-4-yl]quinoline for positron emission tomography imaging of the metabotropic glutamate receptor type 1 in brain” (Bioorg Med Chem, 2011)

What was measured:
Cerebellum = assay: Biodistribution in cerebellum of Sprague-Dawley rat at 17 MBq, iv after 15 mins by dissection method; assay type: ADME, organism-based; conditions: in vivo, 0.25 h
How it was run: (§1)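 The [18F]ligand was given to rats as a saline solution (average 17 MBq, about 0.11 nmol) via the tail vein. Three rats per time point were killed by cervical dislocation at 5, 15 and 30 min. Dissected tissues were gamma-counted with decay correction, and results are expressed as % injected dose per gram of wet tissue.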

Pancreas [1] = assay: Biodistribution in pancreas of Sprague-Dawley rat at 17 MBq, iv after 30 mins by dissection method; assay type: ADME, organism-based; conditions: in vivo, 0.5 h
How it was run: (§2)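 [¹⁸F]7a in saline (average 17 MBq/200 µL, 0.11 nmol) was given by tail vein. Rats were killed by cervical dislocation at 5, 15 or 30 min, with three rats per time point. Tissue radioactivity was measured by gamma counting, decay-corrected and expressed as %ID per gram of wet tissue.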

Striatum [2] = assay: Biodistribution in striatum of Sprague-Dawley rat at 17 MBq, iv after 5 mins by dissection method; assay type: ADME, organism-based; conditions: in vivo; how it was run: as §2
Kidney = assay: Biodistribution in kidney of Sprague-Dawley rat at 17 MBq, iv after 5 mins by dissection method; assay type: ADME, organism-based; conditions: in vivo; how it was run: as §1
Cerebral cortex [3] = assay: Biodistribution in cerebral cortex of Sprague-Dawley rat at 17 MBq, iv after 15 mins by dissection method; assay type: ADME, organism-based; conditions: in vivo, 0.25 h; how it was run: as §1
Cerebral cortex [4] = assay: Biodistribution in cerebral cortex of Sprague-Dawley rat at 17 MBq, iv after 30 mins by dissection method; assay type: ADME, organism-based; conditions: in vivo, 0.5 h; how it was run: as §1
Lung = assay: Biodistribution in lung of Sprague-Dawley rat at 17 MBq, iv after 15 mins by dissection method; assay type: ADME, organism-based; conditions: in vivo, 0.25 h; how it was run: as §2
Spleen [5] = assay: Biodistribution in spleen of Sprague-Dawley rat at 17 MBq, iv after 5 mins by dissection method; assay type: ADME, organism-based; conditions: in vivo; how it was run: as §2
[6] = Biodistribution in olfactory bulb of Sprague-Dawley rat at 17 MBq, iv after 5 mins by dissection method; assay type: ADME, organism-based; conditions: in vivo; how it was run: as §2
Striatum [7] = assay: Biodistribution in striatum of Sprague-Dawley rat at 17 MBq, iv after 15 mins by dissection method; assay type: ADME, organism-based; conditions: in vivo, 0.25 h; how it was run: as §2
[8] = Biodistribution in small intestine of Sprague-Dawley rat at 17 MBq, iv after 15 mins by dissection method; assay type: ADME, organism-based; conditions: in vivo, 0.25 h; how it was run: as §2
Bone [9] = assay: Biodistribution in bone of Sprague-Dawley rat at 17 MBq, iv after 5 mins by dissection method; assay type: ADME, organism-based, Bone element; conditions: in vivo; how it was run: as §1
Muscle tissue [10] = assay: Biodistribution in muscle of Sprague-Dawley rat at 17 MBq, iv after 5 mins by dissection method; assay type: ADME, organism-based; conditions: in vivo; how it was run: as §2
Bone [11] = assay: Biodistribution in bone of Sprague-Dawley rat at 17 MBq, iv after 15 mins by dissection method; assay type: ADME, organism-based, Bone element; conditions: in vivo, 0.25 h; how it was run: as §1
[12] = Fraction unbound in Sprague-Dawley rat plasma after 15 mins by ultra-filtration method; assay type: ADME; conditions: 0.25 h
How it was run: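 Plasma protein binding was measured by ultrafiltration. Blood was spun at 3900 rpm for 5 min at 4 °C to obtain plasma. 40 µL of plasma was centrifuged in a filter unit at 2000 rpm for 15 min at 25 °C, and a saline control was run the same way. Free fraction was taken as ultrafiltrate/plasma radioactivity, corrected for a stick factor.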

[13] = Ratio of drug uptake in Sprague-Dawley rat cerebellum to medulla at 17 MBq, iv after 10 to 15 mins by small-animal PET; conditions: in vivo
[14] = Metabolic stability in plasma of ddy mouse assessed as reduction of parent compound level at 3.7 MBq, iv after 5 mins by HPLC analysis; design: scale not given: the % may be the effect or the level left
[15] = Biodistribution in olfactory bulb of Sprague-Dawley rat at 17 MBq, iv after 15 mins by dissection method; assay type: ADME, organism-based; conditions: in vivo, 0.25 h; how it was run: as §2
Hippocampus [16] = assay: Biodistribution in hippocampus of Sprague-Dawley rat at 17 MBq, iv after 5 mins by dissection method; assay type: ADME, organism-based; conditions: in vivo; how it was run: as §1
Heart = assay: Biodistribution in heart of Sprague-Dawley rat at 17 MBq, iv after 15 mins by dissection method; assay type: ADME, organism-based; conditions: in vivo, 0.25 h; how it was run: as §1
[17] = Biodistribution in olfactory bulb of Sprague-Dawley rat at 17 MBq, iv after 30 mins by dissection method; assay type: ADME, organism-based; conditions: in vivo, 0.5 h; how it was run: as §2
Hippocampus [18] = assay: Biodistribution in hippocampus of Sprague-Dawley rat at 17 MBq, iv after 15 mins by dissection method; assay type: ADME, organism-based; conditions: in vivo, 0.25 h; how it was run: as §1
[19] = Ratio of drug uptake in Sprague-Dawley rat cerebral cortex to medulla at 17 MBq, iv after 10 to 15 mins by small-animal PET; conditions: in vivo
Blood [20] = assay: Biodistribution in blood of Sprague-Dawley rat at 17 MBq, iv after 5 mins by dissection method; assay type: ADME, organism-based; conditions: in vivo; how it was run: as §1
[21] = Metabolic stability in plasma of ddy mouse assessed as reduction of parent compound level at 3.7 MBq, iv after 15 mins by HPLC analysis; design: scale not given: the % may be the effect or the level left; conditions: 0.25 h
Thalamus [22] = assay: Biodistribution in thalamus of Sprague-Dawley rat at 17 MBq, iv after 30 mins by dissection method; assay type: ADME, organism-based; conditions: in vivo, 0.5 h; how it was run: as §2
Spleen [23] = assay: Biodistribution in spleen of Sprague-Dawley rat at 17 MBq, iv after 15 mins by dissection method; assay type: ADME, organism-based; conditions: in vivo, 0.25 h; how it was run: as §2
Blood [24] = assay: Biodistribution in blood of Sprague-Dawley rat at 17 MBq, iv after 15 mins by dissection method; assay type: ADME, organism-based; conditions: in vivo, 0.25 h; how it was run: as §1
Thalamus [25] = assay: Biodistribution in thalamus of Sprague-Dawley rat at 17 MBq, iv after 5 mins by dissection method; assay type: ADME, organism-based; conditions: in vivo; how it was run: as §2
Liver = assay: Biodistribution in liver of Sprague-Dawley rat at 17 MBq, iv after 30 mins by dissection method; assay type: ADME, organism-based; conditions: in vivo, 0.5 h; how it was run: as §2
[26] = Biodistribution in whole brain of Sprague-Dawley rat at 17 MBq, iv after 15 mins by dissection method; assay type: ADME, organism-based; conditions: in vivo, 0.25 h; how it was run: as §2
[27] = Ratio of drug uptake in Sprague-Dawley rat striatum to medulla at 17 MBq, iv after 10 to 15 mins by small-animal PET; conditions: in vivo
[28] = Biodistribution in small intestine of Sprague-Dawley rat at 17 MBq, iv after 5 mins by dissection method; assay type: ADME, organism-based; conditions: in vivo; how it was run: as §2
[29] = system: Cerebellum (Mus musculus); assay: Metabolic stability in cerebellum of mouse assessed as reduction of parent compound level at 3.7 MBq, iv after 30 mins by HPLC analysis; design: scale not given: the % may be the effect or the level left; conditions: in vivo, 0.5 h
[30] = Metabolic stability in plasma of ddy mouse assessed as reduction of parent compound level at 3.7 MBq, iv after 30 mins by HPLC analysis; design: scale not given: the % may be the effect or the level left; conditions: 0.5 h
Muscle tissue [31] = assay: Biodistribution in muscle of Sprague-Dawley rat at 17 MBq, iv after 15 mins by dissection method; assay type: ADME, organism-based; conditions: in vivo, 0.25 h; how it was run: as §2
[32] = Biodistribution in whole brain of Sprague-Dawley rat at 17 MBq, iv after 5 mins by dissection method; assay type: ADME, organism-based; conditions: in vivo; how it was run: as §2
[33] = Ratio of drug uptake in Sprague-Dawley rat thalamus to medulla at 17 MBq, iv after 10 to 15 mins by small-animal PET; conditions: in vivo
Pancreas [34] = assay: Biodistribution in pancreas of Sprague-Dawley rat at 17 MBq, iv after 15 mins by dissection method; assay type: ADME, organism-based; conditions: in vivo, 0.25 h; how it was run: as §2

Cc1c(-c2ccc3ncccc3c2)nnn1-c1cccnc1[18F]
Drug uptake (Cerebellum): 0.54 % ID/g
Drug uptake (Pancreas [1]): 0.21 % ID/g
Drug uptake (Striatum [2]): 0.54 % ID/g
Drug uptake (Kidney): 0.76 % ID/g
Drug uptake (Cerebral cortex [3]): 0.2 % ID/g
Drug uptake (Cerebral cortex [4]): 0.09 % ID/g
Drug uptake (Lung): 0.31 % ID/g
Drug uptake (Spleen [5]): 0.43 % ID/g
Drug uptake [6]: 0.52 % ID/g
Drug uptake (Striatum [7]): 0.23 % ID/g
Drug uptake [8]: 4.64 % ID/g
Drug uptake (Bone [9]): 0.22 % ID/g
Drug uptake (Muscle tissue [10]): 0.28 % ID/g
Drug uptake (Bone [11]): 0.15 % ID/g
Activity [12]: 8.5%
Ratio [13]: 3.73
Stability [14]: 57%
Drug uptake [15]: 0.24 % ID/g
Drug uptake (Hippocampus [16]): 0.58 % ID/g
Drug uptake (Heart): 0.24 % ID/g
Drug uptake [17]: 0.1 % ID/g
Drug uptake (Hippocampus [18]): 0.22 % ID/g
Ratio [19]: 1.31
Drug uptake (Blood [20]): 0.38 % ID/g
Stability [21]: 23%
Drug uptake (Thalamus [22]): 0.1 % ID/g
Drug uptake (Spleen [23]): 0.25 % ID/g
Drug uptake (Blood [24]): 0.26 % ID/g
Drug uptake (Thalamus [25]): 0.73 % ID/g
Drug uptake (Liver): 1.93 % ID/g
Drug uptake [26]: 0.23 % ID/g
Ratio [27]: 1.55
Drug uptake [28]: 3.06 % ID/g
Stability [29]: 67%
Stability [30]: 4%
Drug uptake (Muscle tissue [31]): 0.14 % ID/g
Drug uptake [32]: 0.52 % ID/g
Ratio [33]: 1.91
Drug uptake (Pancreas [34]): 0.34 % ID/g
